Assay [1] has as its target cyclic AMP phosphodiesterase (guinea pig). Description: Inhibition of cyclic AMP-phosphodiesterase ( PDE) in the supernatant of tracheal muscle homogenate.
Assay [2] deals with Adenosine A2 receptor (guinea pig). Nature of the assay: Binding affinity against adenosine A2 receptor of striatal membrane using [3H]CGS-21680 as a radioligand.
The species entered for assay [3] is Cavia porcellus. Nature of the assay: Effective concentration required in vitro for tracheal muscle (from male Hartley guinea pigs) relaxation. The assay is classed as functional. Conditions: Trachea. In short, it runs like this: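 Tracheal ring chains from male Hartley guinea pigs (300–500 g), 37 °C Krebs-Henseleit pH 7.4, 95% O2–5% CO2, 0.5 g tension, spontaneous tone; cumulative compound addition, isotonic recording.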

For assay [4], the species on record is Cavia porcellus. Nature of the assay: Effective concentration required in vitro for heart stimulation (right atrium) in guinea pig. It counts as functional. The note with it: Cardiac atrium. In short, it runs like this: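 Isolated right atrium of male Hartley guinea pigs, 25 °C Krebs-Henseleit gassed 95% O2–5% CO2, 0.5 g tension; cumulative concentrations; beating rate via cardiometer triggered by isometric contraction. EC15 = concentration raising rate 15% above unstimulated; 3–5 experiments.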

Assay [5] addresses T1, Adenosine receptor A1 (Cavia porcellus, UniProt P47745).
T1 sequence (P47745 whole entry): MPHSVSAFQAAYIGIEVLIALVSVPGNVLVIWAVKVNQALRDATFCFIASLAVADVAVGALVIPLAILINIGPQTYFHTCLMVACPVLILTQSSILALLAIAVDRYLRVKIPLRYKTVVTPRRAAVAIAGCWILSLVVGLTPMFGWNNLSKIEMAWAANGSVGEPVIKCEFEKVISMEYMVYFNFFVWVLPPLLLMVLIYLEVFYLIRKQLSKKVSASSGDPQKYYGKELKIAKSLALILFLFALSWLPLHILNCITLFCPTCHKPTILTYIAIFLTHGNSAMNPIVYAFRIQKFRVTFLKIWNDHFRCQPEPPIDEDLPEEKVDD
Description: Binding affinity against adenosine A1 receptor of cerebral cortex using [3H]CPX as a radioligand. The assay is classed as tissue-based.

The nature of assay [6]: Bronchoselectivity expressed as ratio of stimulatory activity in the right atrium (EC15) to relaxant activity in the tracheal muscle (EC50). The assay is classed as functional, Cardiac atrium.

From ChEMBL document CHEMBL1126685, “Bronchodilator activity of xanthine derivatives substituted with functional groups at the 1- or 7-position” (J Med Chem, 1993) come the findings set out here.

Molecules are shown by their SMILES.

In general, Ki refers to a measure of affinity in units of concentration, obtained from inhibition or displacement. Low readings indicate tighter binding, high ones weaker binding. As usually defined, the EC50 is the concentration giving half of the maximal effect. Low values mean a more potent agent, high ones a less potent agent.

Consider `CCCn1c(=O)n(CCO)c(=O)c2[nH]cnc21`, for which the figures for the Ki in assay [1], in assay [2] and in assay [5] were 14.1 µM, more than 200 µM and 50 µM, respectively. This compound also showed an EC50 in assay [3] of 0.51 µM. In assay [4], this compound returned an EC15 of 2 µM. Moreover, in assay [6], the Selectivity came to 3.9.
Regarding `CCCn1c(=O)n(CCC(=O)O)c(=O)c2[nH]cnc21`, the figures for the Ki in assay [1], in assay [2] and in assay [5] were 60 µM, more than 200 µM and more than 200 µM, respectively. In assay [3], the EC50 was determined as 21.2 µM. Moreover, the EC15 in assay [4] is more than 100 µM. In assay [6], the Selectivity is recorded as 4.7.
Take `CCCn1c(=O)n(CC)c(=O)c2[nH]cnc21`: the Ki in assay [2] was determined as 3.9 µM. Also, the EC50 in assay [3] is 1.3 µM. Further, the EC15 in assay [4] came to 6.1 µM. Also, in assay [6], the Selectivity came to 4.7.
As to `CCCn1c(=O)n(CCC#N)c(=O)c2[nH]cnc21`, the Ki in assay [1] turned out to be 40.8 µM; in assay [2] it was 162 µM; in assay [5], 15.9 µM. The compound further displayed an EC50 in assay [3] of 1.7 µM. In assay [4], this compound yielded an EC15 of 4.3 µM. Also, the Selectivity in assay [6] is reported as 2.5.
Turning to `CCCn1c(=O)n(C)c(=O)c2c1ncn2CCCN(C)C`, the Ki in assay [1], in assay [2] and in assay [5] was more than 200 µM each time. The EC50 in assay [3] was more than 100 µM. In assay [4], this compound displayed an EC15 of more than 100 µM. The Selectivity in assay [6] came to 1.
For the compound `CCCn1c(=O)n(C)c(=O)c2c1ncn2CCCO`, the results for the Ki in assay [1], in assay [2] and in assay [5] were 26.2 µM, more than 200 µM and 112 µM, respectively. The compound further yielded an EC50 in assay [3] of 22.6 µM. This compound came in with an EC15 in assay [4] of more than 100 µM. Also, in assay [6], the Selectivity is reported as 4.4.
On to `CCCn1c(=O)n(CCCN(C)C)c(=O)c2[nH]cnc21`, for which the Ki in assay [1] is 92 µM; in assay [2] it was more than 200 µM; in assay [5] it was 43.2 µM. The same compound displayed an EC50 in assay [3] of 20.5 µM. This compound registered an EC15 in assay [4] of more than 100 µM. In assay [6], the Selectivity worked out at 4.9.
Regarding `CCCn1c(=O)n(C)c(=O)c2c1ncn2CC#N`, the Ki in assay [1] stood at 16.5 µM; in assay [2], 12.8 µM; in assay [5], 6.6 µM. Besides, in assay [3], a half-maximal effect (EC50) was put at 35.3 µM. The EC15 in assay [4] is more than 100 µM. The Selectivity in assay [6] was determined as 2.8.
`CCCn1c(=O)n(C)c(=O)c2c1ncn2CCC#N`: the Ki was 46 µM in assay [1], more than 200 µM in assay [2] and 88.6 µM in assay [5]. In addition, the EC50 in assay [3] was found to be 27.6 µM. This compound yielded an EC15 in assay [4] of more than 100 µM. In addition, the Selectivity in assay [6] is 3.6.
Regarding `CCCn1c(=O)n(C)c(=O)c2c1ncn2CCC(N)=O`, the EC50 in assay [3] was more than 100 µM. Moreover, the EC15 in assay [4] was more than 100 µM. For the same compound, in assay [5], the Ki is more than 200 µM.
As for `CCCn1c(=O)n(CCC(C)=O)c(=O)c2[nH]cnc21`, the Ki in assay [1] turned out to be 13 µM; in assay [2] it was 144 µM; in assay [5] it was 11.2 µM. In assay [3], this compound showed an EC50 of 3.5 µM. Further, the EC15 in assay [4] came out at 27 µM. The Selectivity in assay [6] worked out at 7.7.
As to `C=CCn1c(=O)c2[nH]cnc2n(CCC)c1=O`, the Ki was found to be 27.3 µM in assay [1], 11.8 µM in assay [2] and 1.7 µM in assay [5]. In assay [3], this compound displayed an EC50 of 1.6 µM. In assay [4], this compound yielded an EC15 of 5.4 µM. For the same compound, the Selectivity in assay [6] was found to be 3.4.
In the case of `C=CCn1cnc2c1c(=O)n(C)c(=O)n2CCC`, in assay [3], it took 11.2 µM to reach a half-maximal effect (EC50). Besides, the EC15 in assay [4] was determined as 22.4 µM. Also, in assay [5], the Ki was 15.4 µM.
`CCCn1c(=O)n(CC#N)c(=O)c2[nH]cnc21` came in with an EC50 in assay [3] of 4.2 µM. The compound further had an EC15 in assay [4] of 1.7 µM. In assay [5], the Ki amounted to 2.1 µM.
In assay [3], `CCCn1c(=O)n(CC(N)=O)c(=O)c2[nH]cnc21` registered an EC50 of more than 100 µM. In assay [4], this compound had an EC15 of more than 100 µM. Moreover, affinity in assay [5] was put at a Ki of 39.7 µM.
`CCCn1c(=O)n(C)c(=O)c2c1ncn2CC(=O)O` gave an EC50 in assay [3] of more than 100 µM. The compound also showed an EC15 in assay [4] of more than 100 µM. The same compound displayed a Ki in assay [5] of more than 200 µM.
The compound `CCCn1c(=O)n(C)c(=O)c2c1ncn2CC` returned an EC15 in assay [4] of more than 100 µM.
